Results: ChEMBL document CHEMBL4706575, “Nonpeptidic quinazolinone derivatives as dual nucleotide-binding oligomerization domain-like receptor 1/2 antagonists for adjuvant cancer chemotherapy” (Eur J Med Chem, 2020)
Activity calls are given as the source filed them. The calls are words filed in the database; no cut-off is given here.

What was measured:
[1] = target: T1, Nucleotide-binding oligomerization domain-containing protein 1 (Homo sapiens) (UniProt Q9Y239); assay: Antagonist activity at NOD1 in human THP-1 cells assessed as inhibition of C12-iE-DAP-induced IL6 mRNA expression preincubated for 1 hr followed by C12-iE-DAP addition and measured after 90 mins by qRT-PCR analysis; assay type: cell-based; settings: filed as antagonist, dose 1-10 µM, time 150.0 min
T1 sequence (whole entry): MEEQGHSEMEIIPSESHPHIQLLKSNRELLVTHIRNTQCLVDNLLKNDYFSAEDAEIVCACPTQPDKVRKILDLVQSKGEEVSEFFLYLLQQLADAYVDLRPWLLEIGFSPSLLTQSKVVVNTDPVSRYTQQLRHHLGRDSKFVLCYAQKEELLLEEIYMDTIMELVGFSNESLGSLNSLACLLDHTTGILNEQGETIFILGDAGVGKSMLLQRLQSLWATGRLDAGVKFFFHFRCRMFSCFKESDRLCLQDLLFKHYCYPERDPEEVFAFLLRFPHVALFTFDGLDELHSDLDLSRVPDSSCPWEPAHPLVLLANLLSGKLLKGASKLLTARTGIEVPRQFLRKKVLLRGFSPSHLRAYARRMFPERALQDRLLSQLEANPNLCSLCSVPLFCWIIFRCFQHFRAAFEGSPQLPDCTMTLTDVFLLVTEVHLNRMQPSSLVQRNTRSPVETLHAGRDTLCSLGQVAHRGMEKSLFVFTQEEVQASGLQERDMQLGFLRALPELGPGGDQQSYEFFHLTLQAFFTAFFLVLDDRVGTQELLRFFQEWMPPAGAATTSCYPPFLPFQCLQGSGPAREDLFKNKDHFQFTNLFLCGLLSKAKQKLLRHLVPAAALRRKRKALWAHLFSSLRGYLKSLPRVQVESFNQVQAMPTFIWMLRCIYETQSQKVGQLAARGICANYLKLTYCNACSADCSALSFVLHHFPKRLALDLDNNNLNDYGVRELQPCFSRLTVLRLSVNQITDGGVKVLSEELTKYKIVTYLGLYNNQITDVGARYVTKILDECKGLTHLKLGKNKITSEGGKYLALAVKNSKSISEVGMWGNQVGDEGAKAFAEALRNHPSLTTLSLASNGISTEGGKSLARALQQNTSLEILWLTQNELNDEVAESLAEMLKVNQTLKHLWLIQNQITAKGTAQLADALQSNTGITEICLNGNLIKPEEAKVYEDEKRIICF
Summary of the method: (§1)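 THP-1 cells in RPMI-1640 with 10% FBS, treated with compound (1.0 or 10 µM) or vehicle for 1 h. Then stimulated 90 min with C12-iE-DAP 500 ng/mL (NOD1) or MDP (NOD2). IL-6, TNF-α and IL-8 mRNA measured by qRT-PCR. Mean ± SD, n = 6, two-tailed t-test.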

[2] = target: T1, Nucleotide-binding oligomerization domain-containing protein 1 (Homo sapiens); assay: Antagonist activity at NOD1 in HEK-Blue hNOD1 cells assessed as inhibition of C12-iE-DAP-induced NFkappaB activation-mediated SEAP release at 5 uM preincubated for 3 hrs followed by C12-iE-DAP addition and measured after 20 hrs by spectrophotometric method relative to control; assay type: cell-based; settings: filed as antagonist, time 23.0 hrs
[3] = target: T2, Nucleotide-binding oligomerization domain-containing protein 2 (Homo sapiens, UniProt Q9HC29); assay: Antagonist activity at NOD2 in human THP-1 cells assessed as inhibition of MDP-induced increase in JNK phosphorylation preincubated for 1 hr followed by MDP addition and measured after 30 mins by Western blot analysis; assay type: cell-based; settings: filed as antagonist, dose 1-10 µM, time 1.5 hrs
T2 sequence (Q9HC29 whole entry, the tested form may be a part): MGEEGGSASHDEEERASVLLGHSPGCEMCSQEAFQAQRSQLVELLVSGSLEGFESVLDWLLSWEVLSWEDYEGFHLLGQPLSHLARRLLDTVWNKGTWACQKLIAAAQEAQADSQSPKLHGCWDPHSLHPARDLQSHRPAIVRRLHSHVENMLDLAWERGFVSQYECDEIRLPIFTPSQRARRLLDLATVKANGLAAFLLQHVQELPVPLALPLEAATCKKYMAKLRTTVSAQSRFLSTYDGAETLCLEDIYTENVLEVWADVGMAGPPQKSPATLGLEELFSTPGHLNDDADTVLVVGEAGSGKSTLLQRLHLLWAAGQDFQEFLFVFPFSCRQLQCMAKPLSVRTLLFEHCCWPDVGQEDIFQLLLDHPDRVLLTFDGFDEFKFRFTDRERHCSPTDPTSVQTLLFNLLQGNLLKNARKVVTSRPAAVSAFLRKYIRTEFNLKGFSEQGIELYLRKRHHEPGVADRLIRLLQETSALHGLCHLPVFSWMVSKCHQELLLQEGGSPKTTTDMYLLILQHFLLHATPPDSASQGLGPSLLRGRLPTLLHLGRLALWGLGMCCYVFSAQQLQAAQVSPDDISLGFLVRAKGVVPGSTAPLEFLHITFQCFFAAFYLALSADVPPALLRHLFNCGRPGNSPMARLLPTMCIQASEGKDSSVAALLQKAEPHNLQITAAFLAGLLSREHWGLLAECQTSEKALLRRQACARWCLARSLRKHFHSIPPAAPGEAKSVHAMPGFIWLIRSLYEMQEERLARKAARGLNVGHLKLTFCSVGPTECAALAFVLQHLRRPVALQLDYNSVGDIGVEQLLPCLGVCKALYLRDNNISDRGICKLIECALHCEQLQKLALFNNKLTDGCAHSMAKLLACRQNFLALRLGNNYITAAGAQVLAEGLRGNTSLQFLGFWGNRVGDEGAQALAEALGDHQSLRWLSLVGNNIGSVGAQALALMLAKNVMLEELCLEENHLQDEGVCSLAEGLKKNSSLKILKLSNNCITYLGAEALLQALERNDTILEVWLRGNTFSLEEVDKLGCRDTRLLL
Summary of the method: (§2)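 Serum-starved THP-1 cells pretreated with compound (1.0 or 10 µM) or without for 1 h. Then C12-iE-DAP 500 ng/mL (NOD1) or MDP (NOD2) for 30 min. Lysed in cold whole-cell buffer. Western blot for IκBα and for total and phospho RIP2, IKKα/β, p65, JNK, p38 and ERK1/2. β-actin as loading control.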

B16-F10 = assay: Potentiation of paclitaxel-induced antitumor activity against mouse B16-F10 cells implanted in C57BL/6 mouse assessed as tumor growth inhibition at 50 mg/kg, iv administered every other day for 15 days measured 24 hrs post last dose (reference value: 64.07%); assay type: functional; settings: 384 h, time 16 day, read-out: TGI
[4] = target: T1, Nucleotide-binding oligomerization domain-containing protein 1 (Homo sapiens); assay: Antagonist activity at NOD1 in human THP-1 cells assessed as inhibition of C12-iE-DAP-induced increase in IKKalpha/beta phosphorylation at 1 to 10 uM preincubated for 1 hr followed by C12-iE-DAP addition and measured after 30 mins by Western blot analysis; assay type: cell-based; settings: filed as antagonist, dose 1-10 µM, time 1.5 hrs; summary of the method: as §2
[5] = target: T2, Nucleotide-binding oligomerization domain-containing protein 2; assay: Antagonist activity at NOD2 in human THP-1 cells assessed as inhibition of MDP-induced IkappaBalpha degradation preincubated for 1 hr followed by MDP addition and measured after 30 mins by Western blot analysis; assay type: cell-based; settings: filed as antagonist, dose 1-10 µM, time 1.5 hrs; summary of the method: as §2
[6] = target: T2, Nucleotide-binding oligomerization domain-containing protein 2; assay: Antagonist activity at NOD2 in human THP-1 cells assessed as inhibition of MDP-induced TNFalpha mRNA expression preincubated for 1 hr followed by MDP addition and measured after 90 mins by qRT-PCR analysis; assay type: cell-based; settings: filed as antagonist, dose 1-10 µM, time 150.0 min; summary of the method: as §1
[7] = target: T1, Nucleotide-binding oligomerization domain-containing protein 1 (Homo sapiens); assay: Antagonist activity at NOD1 in human THP-1 cells assessed as inhibition of C12-iE-DAP-induced IL8 mRNA expression preincubated for 1 hr followed by C12-iE-DAP addition and measured after 90 mins by qRT-PCR analysis; assay type: cell-based; settings: filed as antagonist, dose 1-10 µM, time 150.0 min; summary of the method: as §1
[8] = target: T2, Nucleotide-binding oligomerization domain-containing protein 2; assay: Antagonist activity at NOD2 in human THP-1 cells assessed as inhibition of MDP-induced IL8 mRNA expression preincubated for 1 hr followed by MDP addition and measured after 90 mins by qRT-PCR analysis; assay type: cell-based; settings: filed as antagonist, dose 1-10 µM, time 150.0 min; summary of the method: as §1
[9] = target: T2, Nucleotide-binding oligomerization domain-containing protein 2; assay: Antagonist activity at NOD2 in human THP-1 cells assessed as inhibition of MDP-induced IL6 mRNA expression preincubated for 1 hr followed by MDP addition and measured after 90 mins by qRT-PCR analysis; assay type: cell-based; settings: filed as antagonist, dose 1-10 µM, time 150.0 min; summary of the method: as §1
[10] = target: T1, Nucleotide-binding oligomerization domain-containing protein 1 (Homo sapiens); assay: Antagonist activity at NOD1 in human THP-1 cells assessed as inhibition of C12-iE-DAP-induced increase in JNK phosphorylation at 1 to 10 uM preincubated for 1 hr followed by C12-iE-DAP addition and measured after 30 mins by Western blot analysis; assay type: cell-based; settings: filed as antagonist, dose 1-10 µM, time 1.5 hrs; summary of the method: as §2
[11] = target: T2, Nucleotide-binding oligomerization domain-containing protein 2; assay: Antagonist activity at NOD2 in human THP-1 cells assessed as inhibition of MDP-induced increase in RIP2 phosphorylation preincubated for 1 hr followed by MDP addition and measured after 30 mins by Western blot analysis; assay type: cell-based; settings: filed as antagonist, dose 1-10 µM, time 1.5 hrs; summary of the method: as §2

Question: Which inhibition [1] does the source give for O=C(NCCCOc1ccc(C(F)(F)F)cc1)c1cc2ncn(CC(=O)N3CCCC(F)(F)C3)c(=O)c2cc1-c1cccc(Cl)c1 here?
Answer: Its inhibition is “Dose-dependent effect”.

Question: And the inhibition [2]?
Answer: The inhibition was 91.4%.

Question: And the inhibition [3]?
Answer: Its inhibition is “Dose-dependent effect”.

Question: What about the inhibition in vivo at 50 mg/kg (B16-F10) of the same compound?
Answer: Its inhibition in vivo at 50 mg/kg is 85.5%.

Question: What about the inhibition [4] of the same compound?
Answer: The inhibition was “Active”.

Question: What about the inhibition [5] of the same compound?
Answer: The inhibition was “Dose-dependent effect”.

Question: What about the inhibition [6] of the same compound?
Answer: The inhibition was “Dose-dependent effect”.

Question: And the inhibition [7]?
Answer: The inhibition was “Dose-dependent effect”.

Question: What about the inhibition [8] of the same compound?
Answer: The inhibition was “Dose-dependent effect”.

Question: And the inhibition [9]?
Answer: The inhibition was “Dose-dependent effect”.

Question: What about the inhibition [10] of the same compound?
Answer: The inhibition was “Active”.

Question: And the inhibition [11]?
Answer: The inhibition was “Dose-dependent effect”.
